Experimental data as given in ChEMBL document CHEMBL1134797, “Synthesis and structural studies of aza analogues of functionalized amino acids: new anticonvulsant agents” (2001).

What was measured:
Mus musculus [1] = test: Tested against subcutaneous pentylenetetrazole (Metrazol) seizure test in mice after ip administration; type: functional
Method in brief: (§1)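 Given intraperitoneally to mice. […] Seizure protection scored in the maximal electroshock test or against subcutaneous pentylenetetrazole (Metrazol). Neurologic toxicity scored on the rotorod.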

Rattus norvegicus [2] = test: Evaluated against neurological toxicity determined from the rotarod test in rat after po administration
Mus musculus [3] = test: Evaluated against neurological toxicity determined from the rotarod test in mice after ip administration; type: functional; method in brief: as §1
Rattus norvegicus [4] = test: Evaluated against Maximal electroshock seizure test in rat after po administration
Mus musculus [5] = test: Evaluated against Maximal electroshock seizure test in mice after ip administration; type: functional; method in brief: as §1
[6] = Protective index (TD50/ED50) value of the compound; type: functional
Method in brief: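 Protective index taken as rotorod TD50 divided by maximal electroshock ED50, both in mg/kg and both from dose–effect data at the time of peak effect.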

SMILES	ED50 (Mus musculus [1])	TD50 (Rattus norvegicus [2])	TD50 (Mus musculus [3])	ED50 (Rattus norvegicus [4])	ED50 (Mus musculus [5])	PI [6]
CC(=O)NNC(=O)NCc1ccccc1	>300 mg/kg	> 160 mg/kg	> 160 mg/kg	95 mg/kg	> 100 mg/kg	–
CC(=O)NN(C(=O)NCc1ccccc1)c1ncccn1	>300 mg/kg	> 30 mg/kg	> 100 mg/kg	~30 mg/kg	> 100 mg/kg	–
CC(=O)NN(C(=O)NCc1ccccc1)c1ccccc1	>300 mg/kg	> 30 mg/kg	> 100 mg/kg	> 30 mg/kg	> 30 mg/kg	–
O=C1NC(=O)C(c2ccccc2)(c2ccccc2)N1 [PHENYTOIN]	–	–	43 mg/kg	23 mg/kg	6.5 mg/kg	6.6
CC(=O)NN(C)C(=O)NCc1ccccc1	>300 mg/kg	> 30 mg/kg	> 500 mg/kg	> 30 mg/kg	89 mg/kg	> 5.6
CCCC(CCC)C(=O)O [VALPROIC ACID]	–	–	480 mg/kg	400 mg/kg	290 mg/kg	1.3
CC(=O)NN(C(=O)NCc1ccccc1)c1ccccn1	>100 mg/kg	> 30 mg/kg	> 100 mg/kg	< 30 mg/kg	> 30 mg/kg	–
CC(=O)NN(C(=O)NCc1ccccc1)c1nccs1	>200 mg/kg	> 250 mg/kg	120 mg/kg	6.2 mg/kg	22 mg/kg	5.4
CCC1(c2ccccc2)C(=O)NC(=O)NC1=O [PHENOBARBITAL]	–	–	69 mg/kg	–	22 mg/kg	3.1
